Results published in ChEMBL document CHEMBL5634186, “Structure-Activity Relationship Study of Biselyngbyolide B Reveals Mitochondrial Fission-Induced Cytotoxicity in Cancer” (ACS Med Chem Lett, 2024).
Activity calls are given as the source filed them. No cut-off for these calls is given here.

Tests used:
[1] = Cytotoxicity against HEK293 cells assessed as reduction in cell viability incubated for 16 hrs by MTT assay; type: toxicity, cell-based; conditions: human
HCT-116 [2] = test: Anticancer activity against human HCT-116 cells assessed as inhibition of cell viability incubated for 16 hrs by MTT assay; type: functional, cell-based; conditions: HCT-116, 16 h
HCT-116 [3] = test: Induction of mitochondrial membrane potential loss in human HCT-116 cells incubated for 16 hrs by mitotracker red staining based confocal microscope analysis; type: functional, cell-based; conditions: dose 0.5-1 µM
How it was run: (§1)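 HCT116 cells treated 16 h with compound (0.5 or 1 μM where dosed); stained 30 min with MitoTracker Deep Red FM (membrane potential) or CellROX Red FM (ROS); confocal imaging; mean fluorescence intensity quantified from five fields.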

HCT-116 [4] = test: Induction of ROS generation in human HCT-116 cells incubated for 16 hrs by CellROX Red staining based confocal microscope analysis; type: functional, cell-based; conditions: dose 0.5-1 µM; how it was run: as §1
HCT-116 [5] = test: Induction of apoptosis in human HCT-116 cells assessed as decrease in cleavage of caspase 3 at 1 uM pretreated with NAC for 1 hr followed by compound addition and measured after 16 hrs by immunoblotting analysis; type: functional, cell-based
How it was run: (§2)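 HCT116 cells pretreated 1 h with 5 mM NAC, then 1 μM compound 16 h; immunoblot for cleaved caspase 3 and PARP1, β-actin loading control.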

HCT-116 [6] = test: Induction of apoptosis in human HCT-116 cells assessed as decrease in cleavage of PARP at 1 uM pretreated with NAC for 1 hr followed by compound addition and measured after 16 hrs by immunoblotting analysis; type: functional, cell-based; how it was run: as §2
HCT-116 [7] = test: Induction of ROS generation in mitochondria of human HCT-116 cells transfected with mito-GFP at 1 uM incubated for 16 hrs by CellROX Red staining based confocal microscope analysis; type: functional, cell-based
How it was run: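 HCT116 cells transfected with CellLight Mitochondria-GFP, treated 1 μM for 16 h, stained with CellROX Red FM 30 min; confocal imaging; colocalization of GFP and CellROX Red intensities quantified.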

HCT-116 [8] = test: Induction of ROS generation in mitochondria of human HCT-116 cells at 1 uM preincubated with MitoTEMPO for 1 hr followed by compound addition and measured after 16 hrs by MitoSOX Red staining based confocal microscope analysis; type: functional, cell-based
How it was run: (§3)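 HCT116 cells pretreated 1 h with 10 μM MitoTEMPO, then compound 1 μM for 16 h. Mitochondrial superoxide by MitoSOX Red confocal imaging, intensity quantified; cytotoxicity by LIVE/DEAD kit (Calcein-AM live, EthD-1 dead), percentage dead cells quantified.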

HCT-116 [9] = test: Induction of ROS generation in mitochondria of human HCT-116 cells assessed as number of dead cells at 1 uM preincubated with MitoTEMPO for 1 hr followed by compound addition and measured after 16 hrs by Calcein-AM/EthD-1 staining based confocal microscope analysis; type: functional, cell-based; how it was run: as §3
HCT-116 [10] = test: Induction of mitochondrial fission in human HCT-116 cells assessed as increase in DRP1 phosphorylation at S616 at 0.5 to 1 uM by immunoblotting analysis; type: functional, cell-based; conditions: dose 0.5-1 µM, time 8-24 hrs, TDE = time-dependent effect
How it was run: (§4)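 Immunoblot in HCT116 cells: p-DRP1 S616, p-DRP1 S637, DRP1, Mitofusin1, Mitofusin2 and MFF over time (0, 8, 16, 24 h); p-DRP1 S616, S637, DRP1, Mitofusin1 and OPA at 0.5 and 1 μM. β-Actin loading control.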

HCT-116 [11] = test: Induction of mitochondrial fission in human HCT-116 cells assessed as decrease in DRP1 phosphorylation at S637 at 0.5 to 1 uM by immunoblotting analysis; type: functional, cell-based; conditions: dose 0.5-1 µM, time 8-24 hrs, TDE = time-dependent effect; how it was run: as §4
HCT-116 [12] = test: Induction of mitochondrial fusion in human HCT-116 cells assessed as change in Mitofusin level at 0.5 to 1 uM incubated for 8 to 24 hrs by immunoblotting analysis; type: functional, cell-based; conditions: dose 0.5-1 µM, time 8-24 hrs; how it was run: as §4
HCT-116 [13] = test: Induction of mitochondrial fusion in human HCT-116 cells assessed as change in OPA1 level at 0.5 to 1 uM incubated for 8 to 24 hrs by immunoblotting analysis; type: functional, cell-based; conditions: dose 0.5-1 µM, time 8-24 hrs; how it was run: as §4
HCT-116 [14] = test: Induction of mitochondrial fusion in human HCT-116 cells assessed as change in MFF level at 0.5 to 1 uM incubated for 8 to 24 hrs by immunoblotting analysis; type: functional, cell-based; conditions: dose 0.5-1 µM, time 8-24 hrs; how it was run: as §4
HCT-116 [15] = test: Induction of ROS production in human HCT-116 cells assessed as deterioration of mitochondrial length and area at 1 uM incubated for 16 hrs in presence of CellLight Mitochondria-GFP by confocal microscopy analysis; type: functional, cell-based
How it was run: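 HCT116 cells transfected with CellLight Mitochondria-GFP, treated 1 μM for 16 h; confocal images quantified for mitochondrial length and area.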

HCT-116 [16] = test: Induction of mitochondrial fission in human HCT-116 cells assessed as appearance of mitochondrial puncta at 1 uM incubated for 14 hrs by Mitotracker Red staining based time-lapse microscopy analysis; type: functional, cell-based
How it was run: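 Time-lapse microscopy with MitoTracker Red over 14 h of treatment in HCT116 cells; size of mitochondrial puncta measured as fission read-out.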

HCT-116 [17] = test: Induction of ROS production in human HCT-116 cells assessed as altered mitochondrial architecture at 1 uM pretreated with NAC for 1 hr followed by compound addition and measured after 16 hrs by MitoTracker Deep Red staining based confocal microscopy analysis; type: functional, cell-based
How it was run: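 HCT116 cells pretreated 1 h with or without 5 mM NAC, then 1 μM compound 16 h; MitoTracker Deep Red FM staining 30 min; confocal imaging of mitochondrial morphology with quantification.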

HCT-116 [18] = test: Induction of mitochondrial fission in human HCT-116 cells assessed as increase in DRP1 phosphorylation at S616 at 1 uM preincubated with NAC for 1 hr followed by compound addition and measured after 16 hrs by immunoblotting analysis; type: functional, cell-based
How it was run: (§5)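 Immunoblot of p-DRP1 S616 and p-DRP1 S637 in HCT116 cells pretreated 1 h with or without 5 mM NAC, then 1 μM compound 16 h.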

HCT-116 [19] = test: Induction of mitochondrial fission in human HCT-116 cells assessed as decrease in DRP1 phosphorylation at S637 at 1 uM preincubated with NAC for 1 hr followed by compound addition and measured after 16 hrs by immunoblotting analysis; type: functional, cell-based; how it was run: as §5
HCT-116 [20] = test: Induction of ROS generation in human HCT-116 cells at 1 uM preincubated for 16 hrs followed by Mdivi1 addition for 8 hrs by CellROX Red staining based confocal microscopy analysis; type: functional, cell-based
HCT-116 [21] = test: Induction of mitochondrial membrane potential loss in human HCT-116 cells at 1 uM preincubated for 16 hrs followed by Mdivi1 addition and measured after 8 hrs by MitoTracker Deep Red staining based confocal microscopy analysis; type: functional, cell-based
How it was run: (§6)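 HCT116 cells treated 1 μM for 16 h; DRP1 inhibited with 25 μM Mdivi-1 for 8 h. Staining 30 min with CellROX Red FM, MitoTracker Deep Red FM and LIVE/DEAD reagents; confocal imaging; mean fluorescence intensity from five fields.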

HCT-116 [22] = test: Induction of apoptosis in human HCT-116 cells assessed as number of dead cells at 1 uM preincubated for 16 hrs followed by Mdivi1 addition and measured after 8 hrs by Calcein-AM/EthD-1 staining based confocal microscope analysis; type: functional, cell-based; how it was run: as §6
HCT-116 [23] = test: Induction of apoptosis in human HCT-116 cells assessed as decrease in cleavage of caspase 3 at 1 uM preincubated for 16 hrs followed by Mdivi1 addition and measured after 8 hrs by immunoblotting analysis; type: functional, cell-based
How it was run: (§7)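 HCT116 cells treated 1 μM for 16 h, post-treated with 25 μM Mdivi-1 for 8 h; immunoblot for cleaved caspase 3 and PARP1, β-actin loading control.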

HCT-116 [24] = test: Induction of apoptosis in human HCT-116 cells assessed as decrease in cleavage of PARP at 1 uM preincubated for 16 hrs followed by Mdivi1 addition and measured after 8 hrs by immunoblotting analysis; type: functional, cell-based; how it was run: as §7
HCT-116 [25] = test: Induction of apoptosis in human HCT-116 cells assessed as increase in JNK1 phosphorylation at 1 uM preincubated with NAC for 1 hr followed by compound addition and measured after 16 hrs by immunoblotting analysis; type: functional, cell-based
How it was run: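 Immunoblot of p-JNK and JNK in HCT116 cells pretreated 1 h with or without 5 mM NAC before compound treatment; β-actin loading control.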

HCT-116 [26] = test: Induction of apoptosis in human HCT-116 cells assessed as increase in JNK phosphorylation at 1 uM incubated for 16 hrs by immunoblotting analysis; type: functional, cell-based
How it was run: (§8)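 Immunoblot of p-JNK, JNK, p-p38 and p38 in HCT116 cells after 1 μM compound for 16 h; β-actin loading control.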

HCT-116 [27] = test: Induction of apoptosis in human HCT-116 cells assessed as increase in p-38 phosphorylation at 1 uM incubated for 16 hrs by immunoblotting analysis; type: functional, cell-based; how it was run: as §8
HCT-116 [28] = test: Induction of apoptosis in human HCT-116 cells assessed as increase in JNK1 phosphorylation at 1 uM preincubated with selonsertib for 1 hr followed by compound addition and measured after 16 hrs by immunoblotting analysis; type: functional, cell-based
How it was run: (§9)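 Immunoblot of p-JNK, p-p38 and p38 in HCT116 cells pretreated 1 h with or without 50 μM selonsertib before compound treatment; β-actin loading control.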

HCT-116 [29] = test: Induction of apoptosis in human HCT-116 cells assessed as number of dead cells at 1 uM preincubated with selonsertib for 1 hr followed by compound addition and measured after 16 hrs by Calcein-AM/EthD-1 staining based confocal microscope analysis; type: functional, cell-based
HCT-116 [30] = test: Induction of mitochondrial fission in human HCT-116 cells assessed as increase in DRP1 phosphorylation at S616 after 8 to 24 hrs by immunoblotting analysis; type: functional, cell-based; conditions: dose 0.5-1 µM, time 8-24 hrs; how it was run: as §4
HCT-116 [31] = test: Induction of mitochondrial fission in human HCT-116 cells assessed as decrease in DRP1 phosphorylation at S637 after 8 to 24 hrs by immunoblotting analysis; type: functional, cell-based; conditions: dose 0.5-1 µM, time 8-24 hrs; how it was run: as §4
HCT-116 [32] = test: Induction of apoptosis in human HCT-116 cells assessed as increase in p-38 phosphorylation at 1 uM preincubated with selonsertib for 1 hr followed by compound addition and measured after 16 hrs by immunoblotting analysis; type: functional, cell-based; how it was run: as §9

## C/C=C/C/C(C)=C\[C@H]1C/C=C/C=C/C[C@H](C)/C=C/[C@@H](OC)C/C=C/[C@@H](O)CC(=O)O1
[1]
  IC50 at 16 h: 11.8 µM
HCT-116 [2]
  IC50: 7.1 µM

## C/C=C/C/C(C)=C\[C@H]1C/C=C/C=C/C[C@H](C)/C=C(\C)[C@@H](O)C/C=C/[C@@H](O)CC(=O)O1
[1]
  IC50 at 16 h: 21.6 µM
HCT-116 [2]
  IC50: 6.9 µM

## CCCC/C(C)=C\[C@H]1C/C=C/C=C/C[C@H](C)/C=C(\C)[C@@H](OC)C/C=C/[C@@H](O)CC(=O)O1
[1]
  IC50 at 16 h: 11.3 µM
HCT-116 [2]
  IC50: 8.1 µM

## C/C=C/C/C(C)=C\[C@H]1C/C=C/C=C/C[C@H](C)/C=C(\C)[C@@H](OC)CCC[C@@H](O)CC(=O)O1
[1]
  IC50 at 16 h: 23.7 µM
HCT-116 [2]
  IC50: 0.1 µM
HCT-116 [3]
  Activity: Dose-Dependent Effect
HCT-116 [4]
  Activity: Dose-Dependent Effect
HCT-116 [5]
  Activity: Active
HCT-116 [6]
  Activity: Active
HCT-116 [7]
  Activity: Active
HCT-116 [8]
  Activity: inactive
HCT-116 [9]
  Activity: inactive
HCT-116 [10]
  Activity: Tde
HCT-116 [11]
  Activity: Tde
HCT-116 [12]
  Activity: inactive
HCT-116 [13]
  Activity: inactive
HCT-116 [14]
  Activity: inactive
HCT-116 [15]
  Activity: Active
HCT-116 [16]
  Activity: Active
HCT-116 [17]
  Activity: inactive
HCT-116 [18]
  Activity: inactive
HCT-116 [19]
  Activity: inactive
HCT-116 [20]
  Activity: inactive
HCT-116 [21]
  Activity: inactive
HCT-116 [22]
  Activity: inactive
HCT-116 [23]
  Activity: inactive
HCT-116 [24]
  Activity: inactive
HCT-116 [25]
  Activity: inactive
HCT-116 [26]
  Activity: Active
HCT-116 [27]
  Activity: Active
HCT-116 [28]
  Activity: inactive
HCT-116 [29]
  Activity: inactive
HCT-116 [30]
  Activity: Dose-Dependent Effect
HCT-116 [31]
  Activity: Dose-Dependent Effect
HCT-116 [32]
  Activity: inactive

## CCCCC[C@H]1C/C=C/C=C/C[C@H](C)/C=C(\C)[C@@H](OC)C/C=C/[C@@H](O)CC(=O)O1
[1]
  IC50 at 16 h: 14.3 µM
HCT-116 [2]
  IC50: 8.1 µM

## CO[C@H]1C/C=C/[C@@H](O)CC(=O)O[C@@H](c2ccc(C)cc2)C/C=C/C=C/C[C@H](C)/C=C/1C
[1]
  IC50 at 16 h: 16.5 µM
HCT-116 [2]
  IC50: 7.8 µM
